Molecules are shown by their SMILES. pIC50: −log10 of the molar value. Where only a bound is given, the exact number is not on record here.

Chain of Indoleamine 2,3-dioxygenase 1 (P14902 whole entry): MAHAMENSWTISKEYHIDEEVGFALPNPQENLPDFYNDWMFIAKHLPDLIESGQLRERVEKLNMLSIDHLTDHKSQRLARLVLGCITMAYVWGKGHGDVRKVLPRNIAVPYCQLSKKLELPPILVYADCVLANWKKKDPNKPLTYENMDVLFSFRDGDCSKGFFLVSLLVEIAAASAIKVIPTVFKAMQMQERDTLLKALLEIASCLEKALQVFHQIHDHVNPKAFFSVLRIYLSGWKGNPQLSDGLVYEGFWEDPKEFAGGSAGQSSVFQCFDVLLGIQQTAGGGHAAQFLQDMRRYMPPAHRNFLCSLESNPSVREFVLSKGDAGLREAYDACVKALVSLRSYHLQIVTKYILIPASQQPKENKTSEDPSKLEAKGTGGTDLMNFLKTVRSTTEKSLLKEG

This assay deals with Indoleamine 2,3-dioxygenase 1 (Homo sapiens, UniProt P14902). Put plainly: Inhibition of human IDO1 assessed as reduction in convertion of N-formylkynurenine to kynurenine incubated for 30 mins. The gist of the method:
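IC50 values were taken as the mean of at least two independent assays.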
The term pIC50 denotes the negative decadic logarithm of the IC50, by convention in mol/L. Turning to `CCOC(=O)c1cnc2scc(-c3ccc(C)cc3)n12`, the pIC50 is 4.74.

On to `CCOC(=O)c1cnc2scc(-c3cccc(C)c3)n12`, for which the pIC50 was less than 4.00. The same measure for `CCOC(=O)c1cnc2scc(-c3ccccc3C)n12`: less than 4.00; for `CCOC(=O)c1cnc2scc(-c3ccccc3)n12`: less than 4.00. Take `CCOC(=O)c1cnc2scc(C3=CCCCC3)n12`: the pIC50 is less than 4.00. The same measure for `CCOC(=O)c1cnc2scc(-c3ccc(CC)cc3)n12`: 4.62. The same measure for `CCOC(=O)c1cnc2scc(-c3ccc(OC)cc3)n12`: 4.25; for `CCOC(=O)c1cnc2scc(-c3ccc(Cl)cc3)n12`: 5.09; for `CCOC(=O)c1cnc2scc(-c3ccc(Br)cc3)n12`: 5.26.

`CCOC(=O)c1cnc2scc(Cc3ccccc3)n12`: the pIC50 was less than 4.00.

Consider `CCOC(=O)c1cnc2sc3ccccc3n12`, for which the pIC50 is less than 4.00. For `Cc1ccc(-c2csc3ncc(C(=O)NCCc4ccccc4)n23)cc1`, the pIC50 is 5.46. As for `Cc1ccc(-c2csc3ncc(C(=O)NCCc4cccc(Cl)c4)n23)cc1`, the pIC50 is 5.72. The same measure for `Cc1ccc(-c2csc3ncc(C(=O)NCCc4ccc5c(c4)OCO5)n23)cc1`: 5.44; for `O=C(NCc1cnc2scc(-c3ccc(Br)cc3)n12)Nc1ccccc1`: 6.66. The same measure for `O=C(NCc1ccccc1)NCc1cnc2scc(-c3ccc(Br)cc3)n12`: 6.12. The same measure for `O=C(NCc1cnc2scc(-c3ccc(Br)cc3)n12)NC1CCCCC1`: 5.74; for `O=C(NCc1cnc2scc(-c3ccc(Br)cc3)n12)Nc1ccc2c(c1)OCO2`: 6.92. As for `COc1cccc(NC(=O)NCc2cnc3scc(-c4ccc(Br)cc4)n23)c1`, the pIC50 is 6.80.

Regarding `COc1ccc(NC(=O)NCc2cnc3scc(-c4ccc(Br)cc4)n23)cc1`, the pIC50 was 6.72. The same measure for `N#Cc1ccc(NC(=O)NCc2cnc3scc(-c4ccc(Br)cc4)n23)cc1`: 7.11; for `Cc1ccc(-c2csc3nnc(SCC(=O)Nc4ccc5c(c4)OCO5)n23)cc1`: 5.52. The same measure for `Cc1ccc(-c2csc3ncc(C)n23)cc1`: 5.89.

Source of the values: ChEMBL document CHEMBL3352613, “Crystal Structures and Structure-Activity Relationships of Imidazothiazole Derivatives as IDO1 Inhibitors” (ACS Med Chem Lett, 2014).
